This is an account of results in ChEMBL document CHEMBL1125318, “4-substituted thiophene- and furan-2-sulfonamides as topical carbonic anhydrase inhibitors” (J Med Chem, 1992).

A short description of data set [1]: Partition coefficient (logD7.4). The following applies: octanol/water, pH 7.4. The data set is classed as physicochemical. The method, boiled down:
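Compound was equilibrated between 1-octanol and 0.1 ionic strength pH 7.4 phosphate buffer; each phase was quantified by UV spectrophotometry.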

Data set [2] is described as follows: Ionization constant (pKa). In kind it is physicochemical. The method, boiled down: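 The half-neutralization point was found by titration with 0.5 N NaOH and 0.5 N HCl in 30% EtOH–H2O using a glass electrode.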
Data set [3] concerns the target T1, Carbonic anhydrase 2 (Homo sapiens, UniProt P00918). The data set is described as follows: Inhibition of human carbonic anhydrase II. The conditions noted are these: read-out: I50. The method, boiled down:
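CA II was affinity-purified from human erythrocytes. CO2 hydration was assayed by pH stat in 0.02 M Tris chloride, pH 8.6, at 2 °C with CO2–air (5:95) bubbled at 150 mL/min. The 0.025 N NaOH volume needed to hold pH 8.3 over 3 min was recorded, with inhibitor added before enzyme. I50 was read from semilog plots of % inhibition versus log concentration.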

Data set [4] is described as follows: Solubility measured in water. The data set is classed as physicochemical. The following applies: read-out: S. Put shortly:
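Solubility was measured in water at 25 °C.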

Data set [5] deals with Oryctolagus cuniculus. In words: Ability to penetrate the albino rabbit eye and to inhibit the target enzyme in an homogenate of the iris-ciliary body at 1 hr postdosing, ex vivo when dosed in 0.5% aqueousi (hydroxymethyl) cellulose. In kind it is functional. Put shortly: (§1)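 Albino rabbits received one 50 μL drop of test suspension topically; 1 h after dosing the iris-ciliary body was homogenized and its carbonic anhydrase activity measured ex vivo. Screening used 0.5%, with lower concentrations for some compounds. Reference suspensions were given as 0.1% in 0.5% aqueous (hydroxyethyl)cellulose.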

Data set [6] is described as follows: Solubility measured pH 7.4 at 25 degree C. In kind it is physicochemical. The conditions noted are these: buffer, read-out: S.
For data set [7], the species on record is Oryctolagus cuniculus. The data set is described as follows: Maximum Intraocular pressure reduction in alpha-CT rabbits at the dose (as a 50 microL drop of suspension in 0.5% aqueous cellulose). The data set is classed as functional. The method, boiled down:
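α-Chymotrypsinized rabbits received a 50 μL topical drop of test suspension. IOP was read before dosing and at 0.5, 1, 2, 3, 4 and 5 h after. The value is the maximum fall from the pre-dose reading. Parallel control groups got a drop of 0.5% aqueous (hydroxyethyl)cellulose.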

The target of data set [8] is T1, Carbonic anhydrase 2. In words: Compound was tested in vitro for binding affinity against human carbonic anhydrase II; (ki*10e-9). The method, boiled down: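 Fluorescence competition against dansylamide used purified human erythrocyte CA II (1×10^-7 M) and dansylamide (2×10^-6 M) in pH 7.4, 0.1 ionic strength phosphate buffer at 37 °C. Excitation was 280 nm and emission 460 nm, with stepwise addition of test compound in buffer.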

Data set [9] is described as follows: Solubility (pH 7.4, 25 degree C). In kind it is physicochemical. The following applies: buffer, read-out: S.
In data set [10] the test system is Oryctolagus cuniculus. In words: Ability to penetrate the albino rabbit eye and to inhibit the target enzyme in an homogenate of the iris-ciliary body at 1 hr postdosing, ex vivo when dosed in 0.1% aqueousi (hydroxymethyl) cellulose. The data set is classed as functional. The method, boiled down: as §1
Data set [11] in a line: Aqueous solubility (25 degree C). The data set is classed as physicochemical. The following applies: read-out: S.
Data set [12] relates to Oryctolagus cuniculus. The data set is described as follows: Ability to penetrate the albino rabbit eye and to inhibit the target enzyme in an homogenate of the iris-ciliary body at 1 hr postdosing, ex vivo when dosed in 0.05% aqueousi (hydroxymethyl) cellulose. In kind it is functional. Put shortly: as §1

The logD is the decadic logarithm of the distribution of all forms, ionised or not, between an organic phase and buffer at a given pH. Low values mean lower lipophilicity, high ones higher lipophilicity. The pKa is the negative logarithm of the acid dissociation constant. In general, Inhibition refers to the percentage by which the read-out fell short of the control. Take `CN1CCN(Cc2ccc(C(=O)c3csc(S(N)(=O)=O)c3)cc2)CC1.Cl`: the log distribution coefficient (logD) in [1] is 0.362. Further, the pKa in data set [2] turned out to be 9.32. Moreover, the IC50 at Carbonic anhydrase 2 [3] came out at 4 nM. Also, the results for the solubility in [4] and in data set [6] were 5000 µg/mL and 2000 µg/mL, respectively. Also, the Inhibition with Oryctolagus cuniculus [5] came out at 90%.

By Ki is commonly meant a measure of affinity in units of concentration, obtained from inhibition or displacement. A high value points to a looser hold on the target. `Cl.NS(=O)(=O)c1cc(C(=O)c2ccc(CN3CCOCC3)cc2)cs1`: the “Max IOP reduction” value in the data set listed under Oryctolagus cuniculus [7] is -2.2 mmHg. Besides, the pH-dependent lipophilicity (logD) in [1] was 1.18. For the same compound, the pKa in data set [2] came out at 9.28. The same compound had a Ki at Carbonic anhydrase 2 [8] of 3.32 nM. Further, the IC50 on Carbonic anhydrase 2 [3] was determined as 3.7 nM. Also, the solubility is 12100 µg/mL in [4] and 70 µg/mL in [9]. Besides, the Inhibition with Oryctolagus cuniculus [5] is given as 73%.

In turn, `CCCCNCc1ccc(C(=O)c2csc(S(N)(=O)=O)c2)cc1.Cl` showed a pH-dependent lipophilicity (logD) in data set [1] of 0.568. Besides, the pKa in [2] came to 9.32. Besides, the IC50 at Carbonic anhydrase 2 [3] stood at 12 nM. The Inhibition was determined as 68% with Oryctolagus cuniculus [10] and 95% in the data set with Oryctolagus cuniculus [5]. Further, the solubility in [11] turned out to be 2400 µg/mL; in data set [9], 460 µg/mL.

Consider `CN1CCN(Cc2ccc(S(=O)(=O)c3csc(S(N)(=O)=O)c3)cc2)CC1.Cl`, for which the Inhibition turned out to be 29% with Oryctolagus cuniculus [12], 90% in the data set with Oryctolagus cuniculus [10] and 92% in the data set with Oryctolagus cuniculus [5]. In data set [1], this compound showed a logD of 0.38. The same compound showed a pKa in data set [2] of 9.25. Moreover, the IC50 on Carbonic anhydrase 2 [3] was determined as 11 nM. Moreover, the solubility in data set [11] is above 43000 µg/mL; in data set [9], above 56000 µg/mL.

In [1], `Cl.NS(=O)(=O)c1cc(S(=O)(=O)c2ccc(CN3CCOCC3)cc2)cs1` had a logD of 0.978. The pKa in data set [2] was found to be 8.84. This compound gave an inhibitory constant (Ki) at Carbonic anhydrase 2 [8] of 1.43 nM. Further, at Carbonic anhydrase 2 [3], the IC50 was 7.6 nM. The same compound came in with an Inhibition with Oryctolagus cuniculus [5] of 83%. Further, the solubility in data set [9] was 850 µg/mL.
